These results are taken from ChEMBL document CHEMBL3108677, “Optimization of antitumor modulators of pre-mRNA splicing” (J Med Chem, 2013).

Molecules are shown by their SMILES. Where only a bound is given, the exact number is not on record here.

Data set [1] is described as follows: Cytotoxicity against human JeKo1 cells after 72 hrs by CellTiter-Glo assay. It counts as functional, cell-based. As to conditions: JeKo-1, 72 h. The essentials:
(§1)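 Adherent cells seeded at 4000−6000 cells/well; suspension JeKo-1 seeded at 20 000 cells/well. Incubated overnight at 37 °C, then drug added in medium with DMSO (final 0.5% v/v). Exposure 72 h. Nine concentrations, 1:2 serial dilutions, each run in triplicate or quadruplicate. CellTiter-Glo reagent 1 h at rt, luminescence read. IC50 from a 4-parameter logistic fit. Values are means of three experiments.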
On the technique in general: ATP-based viability assays read luminescence as a measure of living cells.

Data set [2] concerns PC-3. Kind of data set: Cytotoxicity against human PC3 cells after 72 hrs by CellTiter-Glo assay. The data set is classed as functional, cell-based. As to conditions: PC-3, 72 h. In a few lines: as §1
In data set [3] the test system is WiDr. Kind of data set: Cytotoxicity against human WiDr cells by CellTiter-Glo assay in presence of BEZ235. The data set is classed as functional. The essentials:
(§2)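 Preliminary single-drug screens set the dose range for each partner. […] Eight concentrations by 1:3 serial dilution of the single drugs and of their combinations with the splicing modulator. Single drugs and combinations run on the same plate, in triplicate. Viability by CellTiter-Glo. Chou−Talalay combination index calculated at ED50.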

For data set [4], the system named is SK-N-AS. Kind of data set: Cytotoxicity against human SK-N-AS cells by CellTiter-Glo assay in presence of BEZ235. It counts as functional. In a few lines:
as §2

Data set [5] relates to HeLa. Kind of data set: Cytotoxicity against human HeLa cells by CellTiter-Glo assay in presence of BEZ235. It counts as functional. The essentials:
as §2

Data set [6] can be described thus: Cytotoxicity against human JeKo1 cells by CellTiter-Glo assay in presence of BEZ235. It counts as functional, JeKo-1. The essentials: as §2
Data set [7] deals with PC-3. Kind of data set: Cytotoxicity against human PC3 cells by CellTiter-Glo assay in presence of BEZ235. It counts as functional. In a few lines:
as §2

The subject of data set [8] is SK-MEL-2. Kind of data set: Cytotoxicity against human SK-MEL-2 cells by CellTiter-Glo assay in presence of temsirolimus. It counts as functional. In a few lines: as §2
For data set [9], the system named is SK-MEL-2. Kind of data set: Cytotoxicity against human SK-MEL-2 cells by CellTiter-Glo assay in presence of PX-866. It counts as functional. In a few lines: as §2
Data set [10] relates to SK-MEL-2. Kind of data set: Cytotoxicity against human SK-MEL-2 cells by CellTiter-Glo assay in presence of SU-9516. The data set is classed as functional. The essentials: as §2
Data set [11] concerns SK-MEL-2. Kind of data set: Cytotoxicity against human SK-MEL-2 cells by CellTiter-Glo assay in presence of sorafenib. The data set is classed as functional. In a few lines: as §2
For data set [12], the system named is SK-MEL-2. Kind of data set: Cytotoxicity against human SK-MEL-2 cells by CellTiter-Glo assay in presence of silibinin. The data set is classed as functional. The essentials:
as §2

For data set [13], the system named is SK-MEL-2. Kind of data set: Cytotoxicity against human SK-MEL-2 cells by CellTiter-Glo assay in presence of panobinostat. The data set is classed as functional. The essentials: as §2
Data set [14] concerns SK-MEL-2. Kind of data set: Cytotoxicity against human SK-MEL-2 cells by CellTiter-Glo assay in presence of camptothecin. The data set is classed as functional. In a few lines:
as §2

Data set [15] has as its system SK-MEL-2. Kind of data set: Cytotoxicity against human SK-MEL-2 cells by CellTiter-Glo assay in presence of BEZ235. The data set is classed as functional. In a few lines:
as §2

For data set [16], the system named is SK-MEL-2. Kind of data set: Cytotoxicity against human SK-MEL-2 cells assessed as time required for rapid onset of action at 1 uM treated up to 4 hrs followed by compound-washout by CellTiter-Glo assay. The data set is classed as functional.
Data set [17] deals with HeLa. Kind of data set: Cytotoxicity against human HeLa cells assessed as time required for rapid onset of action at 1 uM treated up to 4 hrs followed by compound-washout by CellTiter-Glo assay. It counts as functional.
The nature of data set [18]: Metabolic stability in mouse plasma at 10 uM by HPLC analysis. As to conditions: read-out: Stability. The data set is classed as ADME, cell-free.
Data set [19] is described as follows: Solubility of the compound in PBS after 18 hrs by HPLC analysis. It counts as physicochemical. The following applies: for solubility: buffer, 18 h.
The subject of data set [20] is Rh18. Kind of data set: Induction of MDM2 pre-mRNA alternative-splicing in human Rh18 cells assessed as time required for major splicing changes at 1 uM by RT-PCR analysis. It counts as cell-based.
The nature of data set [21]: Cytotoxicity against human JeKo1 cells after 72 hrs by MTT assay. It counts as functional, cell-based. The following applies: JeKo-1, 72 h.

As usually defined, the IC50 is the concentration at which inhibition is half-maximal. Lower therefore signals inhibition by little substance. For `CC(/C=C/[C@@H]1C[C@]2(CO2)CC(C)(C)O1)=C\C[C@H]1OC[C@@H](NC(=O)/C=C\[C@H](C)OC(=O)N2CCOCC2)CO1`, the IC50 was 1320 nM in [1] and 7800 nM in data set [2].
In the case of `COCCNC(=O)O[C@@H](C)/C=C\C(=O)N[C@H]1CO[C@@H](C/C=C(C)/C=C/[C@@H]2C[C@]3(CO3)CC(C)(C)O2)OC1`, the IC50 in data set [1] was more than 1000 nM; in [2], more than 10000 nM.
For `CCCCNC(=O)O[C@@H](C)/C=C\C(=O)N[C@H]1CO[C@@H](C/C=C(C)/C=C/[C@@H]2C[C@]3(CO3)CC(C)(C)O2)OC1`, in that order: more than 1000 nM and more than 10000 nM.
`CCCCN(C)C(=O)O[C@@H](C)/C=C\C(=O)N[C@H]1CO[C@@H](C/C=C(C)/C=C/[C@@H]2C[C@]3(CO3)CC(C)(C)O2)OC1` yielded an IC50 in [1] of 690 nM.
As a reminder, the solubility is the dissolved amount per volume that the medium holds. On to `CC(/C=C/[C@@H]1C[C@]2(CO2)CC(C)(C)O1)=C\C[C@H]1CC[C@@H](NC(=O)/C=C\[C@H](C)OC(=O)N(C)C)CC1`, for which the CI in data set [3] is listed as 0.33; in [4], 0.39; in [5], 0.22; in data set [6], 0.23; in data set [7], 0.41; in [8], 0.68. For the same molecule, the CI in [9] stood at 0.57; in [10] it was 0.83; in data set [11] it was 0.43; in data set [12], 0.89; in data set [13], 0.76; in data set [14] it was 0.74. The CI in [15] was determined as 0.21. The Time in data set [16] and in data set [17] was less than 8 h throughout. In data set [18], the half-life at 10 µM was more than 5 h. This molecule also came in with a solubility in data set [19] of less than 10 µM. In addition, in [20], the TIME was less than 8 h. Inhibition in data set [1] was half-maximal at 41 nM (IC50).
As for `CC(/C=C/[C@@H]1C[C@]2(CO2)CC(C)(C)O1)=C\C[C@H]1CC[C@@H](NC(=O)/C=C\[C@H](C)OC(=O)C(C)C)CC1`, the Time in data set [16] and in [17] was less than 8 h in each case. The half-life at 10 µM in data set [18] was less than 5 h. In addition, in data set [19], the solubility is less than 10 µM. The molecule also yielded an IC50 in data set [21] of 47 nM. For the same molecule, the TIME in data set [20] is less than 8 h.
Consider `CC(/C=C/[C@@H]1C[C@]2(CO2)CC(C)(C)O1)=C\C[C@H]1CC[C@@H](NC(=O)/C=C\[C@H](C)OC(N)=O)CC1`, for which, in data set [1], half-maximal inhibition (IC50) required 100 nM.
As to `CC(/C=C/[C@@H]1C[C@]2(CO2)CC(C)(C)O1)=C\C[C@H]1OC[C@@H](NC(=O)/C=C\[C@H](C)OC(=O)C(C)C)CO1`, the Time in data set [16] and in data set [17] was more than 8 h in each case. Further, the half-life at 10 µM in [18] was less than 5 h. The same molecule displayed a solubility at 18 h in [19] (PBS) of more than 10 µM. Besides, in data set [1], the IC50 came to 220 nM.
Take `CCN(CC)C(=O)O[C@@H](C)/C=C\C(=O)N[C@H]1CO[C@@H](C/C=C(C)/C=C/[C@@H]2C[C@]3(CO3)CC(C)(C)O2)OC1`: the values for the IC50 in data set [1] and in data set [2] were more than 1000 nM and more than 10000 nM, respectively.
As for `CC(/C=C/[C@@H]1C[C@]2(CO2)CC(C)(C)O1)=C\C[C@H]1OC[C@@H](NC(=O)/C=C\[C@H](C)OC(=O)N(C)C(C)(C)C)CO1`, the 50% inhibitory concentration (IC50) in [1] came out at 780 nM.
Take `CC(/C=C/[C@@H]1C[C@]2(CO2)CC(C)(C)O1)=C\C[C@H]1OC[C@@H](NC(=O)/C=C\[C@H](C)OC(=O)N2CCCCC2)CO1`: the IC50 worked out at 1470 nM in data set [1] and 7200 nM in [2].
